The source of these data is ChEMBL document CHEMBL4368921, “Discovery of novel simplified isoxazole derivatives of sampangine as potent anti-cryptococcal agents” (2019).

By MIC80 is commonly meant an inhibitory concentration at the 80% level, which refers to growth in some studies and to a panel of isolates in others.

The subject of test [1] is Cryptococcus neoformans. Kind of test: Antifungal activity against Cryptococcus neoformans var. grubii H99 after 48 hrs by serial dilution method. Type of test: functional. A digest of the protocol: (§1)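 Broth serial dilution per NCCLS. Medium was RPMI 1640 buffered with 0.165M MOPS, NaHCO3 (0.2%) and NaOH (0.27%). Strains were pre-grown in YPD at 30 °C with shaking. Inoculum 10³ CFU/mL; compounds in DMSO. Plates incubated at 35 °C for 48 h. MIC80 is the concentration giving 80% inhibition.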

The test system of test [2] is Candida albicans. Kind of test: Antifungal activity against Candida albicans SC5314 after 48 hrs by serial dilution method. It is filed as functional. Conditions: SC5314, 48 h. Summed up:
as §1

Test [3] concerns Cryptococcus neoformans. Kind of test: Antibiofilm activity against Cryptococcus neoformans var. grubii H99 at 0.062 to 8 ug/mL after 24 hrs by XTT analysis. Type of test: functional, organism-based. A digest of the protocol: (§2)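 H99 cells at 1.0×10^6 CFU/mL in RPMI 1640 left to adhere 90 min at 37 °C. Non-adherent cells were removed and the wells washed three times with PBS. Fresh RPMI with drug (0.062-8 µg/mL) or drug-free control was added, then 24 h more at 37 °C. Formation rate by XTT reduction. Means ± SD of three independent experiments; ANOVA and t-test.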

The test system of test [4] is Cryptococcus gattii. Kind of test: Antifungal activity against Cryptococcus gattii ATCC 14116 after 48 hrs by serial dilution method. Conditions: ATCC 14116, 48 h.
Test [5] concerns Cryptococcus neoformans. Kind of test: Antifungal activity against Cryptococcus neoformans var. grubii ATCC 34877 after 48 hrs by serial dilution method. It is filed as functional. Conditions: var. grubii ATCC 34877, 48 h. A digest of the protocol: as §1
The subject of test [6] is Cryptococcus neoformans. Nature of the test: Inhibition of melanin production in Cryptococcus neoformans var. grubii H99 at 16 ug/mL. Type of test: functional, organism-based. Summed up:
(§3)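 PBS-washed exponential H99 cells at 1×10^6 cells/mL in RPMI 1640 with drug. Drops placed on L-DOPA (melanin) or urea (urease) medium and incubated at 37 °C. Read-out: black versus white colonies for melanin, red medium for urease.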

Test [7] deals with Cryptococcus neoformans. Kind of test: Induction of apoptosis in Cryptococcus neoformans var. grubii H99 assessed as necrotic cells at 2 ug/mL after 24 hrs by annexin V-FITC/propidium iodide staining-based flow cytometric analysis (reference value: 0.19%). It is filed as functional. (In flow cytometry, cells or beads pass a laser one at a time.)
The subject of test [8] is Cryptococcus neoformans. Kind of test: Induction of apoptosis in Cryptococcus neoformans var. grubii H99 assessed as late apoptotic cells at 0.5 ug/mL after 24 hrs by annexin V-FITC/propidium iodide staining-based flow cytometric analysis (reference value: 0.15%). It is filed as functional.
The subject of test [9] is Cryptococcus neoformans. Nature of the test: Fungistatic activity against Cryptococcus neoformans var. grubii H99 at 0.25 ug/mL up to 48 hrs by time-growth curve assay. It is filed as functional, organism-based.
In test [10] the test system is Cryptococcus neoformans. Nature of the test: Cell cycle arrest in Cryptococcus neoformans var. grubii H99 assessed as accumulation of cells at G1 phase at 1 ug/mL after 24 hrs by propidium iodide staining-based flow cytometric analysis (reference value: 12.24%). It is filed as functional. A digest of the protocol: (§4)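 Exponential H99 cells washed three times with PBS and set at 5×10^5 cells/mL in RPMI 1640. Dosed 0.5, 1 or 2 µg/mL and shaken (200 rpm) at 30 °C for 24 h. Walls digested 1 h at 30 °C in PBS with 0.24% snailase, then fixed overnight in 70% ethanol. Stained with 50 µg/mL PI, 4 °C, 30 min; ~1×10^6 cells read by flow cytometry.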

Test [11] concerns Cryptococcus neoformans. Nature of the test: Cell cycle arrest in Cryptococcus neoformans var. grubii H99 assessed as accumulation of cells at G1 phase at 0.5 ug/mL after 24 hrs by propidium iodide staining-based flow cytometric analysis (reference value: 12.24%). It is filed as functional. Summed up: as §4
The subject of test [12] is Cryptococcus neoformans. Nature of the test: Fungistatic activity against Cryptococcus neoformans var. grubii H99 up to 48 hrs by time-growth curve assay. Type of test: functional, organism-based. Summed up:
(§5)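 Exponential H99 cells at 2×10^6 cells/mL in 5 mL RPMI 1640 with drug (0.062-1 µg/mL) or DMSO control. Shaken at 200 rpm, 30 °C. Cells counted at 0, 3, 6, 9, 12, 24 and 48 h. Three independent experiments.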

The test system of test [13] is Cryptococcus neoformans. Nature of the test: Cell cycle arrest in Cryptococcus neoformans var. grubii H99 assessed as decrease in cells at S phase at 0.5 to 2 ug/mL after 24 hrs by propidium iodide staining-based flow cytometric analysis. It is filed as functional, organism-based. A digest of the protocol: as §4
Test [14] deals with Cryptococcus neoformans. Kind of test: Inhibition of urease production in Cryptococcus neoformans var. grubii H99 at 64 ug/mL. Type of test: functional, organism-based. A digest of the protocol:
as §3

In test [15] the test system is Cryptococcus neoformans. Kind of test: Induction of apoptosis in Cryptococcus neoformans var. grubii H99 assessed as necrotic cells at 1 ug/mL after 24 hrs by annexin V-FITC/propidium iodide staining-based flow cytometric analysis (reference value: 0.19%). It is filed as functional.
Test [16] concerns Cryptococcus neoformans. Kind of test: Induction of apoptosis in Cryptococcus neoformans var. grubii H99 assessed as late apoptotic cells at 2 ug/mL after 24 hrs by annexin V-FITC/propidium iodide staining-based flow cytometric analysis (reference value: 0.15%). Type of test: functional.
Test [17] deals with Cryptococcus neoformans. Nature of the test: Induction of apoptosis in Cryptococcus neoformans var. grubii H99 assessed as early apoptotic cells at 0.5 ug/mL after 24 hrs by annexin V-FITC/propidium iodide staining-based flow cytometric analysis (reference value: 1.05%). It is filed as functional.
The subject of test [18] is Cryptococcus neoformans. Nature of the test: Induction of apoptosis in Cryptococcus neoformans var. grubii H99 assessed as late apoptotic cells at 1 ug/mL after 24 hrs by annexin V-FITC/propidium iodide staining-based flow cytometric analysis (reference value: 0.15%). Type of test: functional.
Test [19] relates to Cryptococcus neoformans. Kind of test: Cell cycle arrest in Cryptococcus neoformans var. grubii H99 assessed as accumulation of cells at G1 phase at 2 ug/mL after 24 hrs by propidium iodide staining-based flow cytometric analysis (reference value: 12.24%). It is filed as functional. A digest of the protocol: as §4
Test [20] concerns Cryptococcus neoformans. Nature of the test: Antibiofilm activity against Cryptococcus neoformans var. grubii H99 at 0.062 ug/mL after 24 hrs by XTT analysis relative to control. It is filed as functional. Summed up:
as §2
For orientation: Tetrazolium dyes change colour on reduction, which living cells bring about.

Test [21] concerns Cryptococcus neoformans. Nature of the test: Fungicidal activity against Cryptococcus neoformans var. grubii H99 at 2 ug/mL after 48 hrs by time-kill assay. It is filed as functional, organism-based. Summed up:
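Time-kill: PBS-washed exponential H99 cells at 2×10^6 cells/mL in 5 mL RPMI 1640 with drug, shaken (200 rpm) at 30 °C. Samples taken at 0, 6, 12, 24 and 48 h, diluted and plated on SDA. CFU counted after 48 h at 30 °C.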

For test [22], the system named is Cryptococcus neoformans. Kind of test: Induction of apoptosis in Cryptococcus neoformans var. grubii H99 assessed as necrotic cells at 0.5 ug/mL after 24 hrs by annexin V-FITC/propidium iodide staining-based flow cytometric analysis (reference value: 0.19%). Type of test: functional.
Test [23] concerns Cryptococcus neoformans. Kind of test: Induction of apoptosis in Cryptococcus neoformans var. grubii H99 assessed as early apoptotic cells at 2 ug/mL after 24 hrs by annexin V-FITC/propidium iodide staining-based flow cytometric analysis (reference value: 1.05%). It is filed as functional.
Test [24] deals with Cryptococcus neoformans. Nature of the test: Induction of apoptosis in Cryptococcus neoformans var. grubii H99 assessed as early apoptotic cells at 1 ug/mL after 24 hrs by annexin V-FITC/propidium iodide staining-based flow cytometric analysis (reference value: 1.05%). Type of test: functional.
For test [25], the system named is Cryptococcus neoformans. Nature of the test: Fungistatic activity against Cryptococcus neoformans var. grubii H99 assessed as inhibition of cell growth at 1 ug/mL up to 48 hrs by time-growth curve assay. Type of test: functional. As to conditions: read-out: GI. A digest of the protocol: as §5

The structures appear in SMILES notation. In brackets after ≈: the same amount, converted by molar mass. Activity calls are given as the source filed them. The calls are words filed in the database; no cut-off is given here.

Turning to `Cc1ccccc1-c1noc2c1C(=O)c1sccc1C2=O`, the MIC80 in [1] was 0.25 mg/L (≈ 0.847 µM); in test [2] it was > 64 mg/L.
Regarding `O=C1c2ccsc2C(=O)c2c(-c3ccc(Br)cc3)noc21`, the MIC80 in test [1] and in [2] was > 64 mg/L in each case.
Regarding `C[C@@H]1[C@H](O)[C@@H](C)/C=C/C=C/C=C/C=C/C=C/C=C/C=C/[C@H](O[C@@H]2O[C@H](C)[C@@H](O)[C@H](N)[C@@H]2O)C[C@@H]2O[C@](O)(C[C@@H](O)C[C@@H](O)[C@H](O)CC[C@@H](O)C[C@@H](O)CC(=O)O[C@H]1C)C[C@H](O)[C@H]2C(=O)O`, the outcome in [3] was Active.
With `O=C1c2ccsc2C(=O)c2c(-c3ccccc3Cl)noc21`, the MIC80 was 0.25 mg/L (≈ 0.792 µM) in test [1] and > 64 mg/L in test [2].
The matching figures for `COc1cccc(-c2noc3c2C(=O)c2sccc2C3=O)c1`: > 64 mg/L and > 64 mg/L.
Consider `O=C1c2ccsc2C(=O)c2c(-c3ccccc3F)noc21`, for which the MIC80 is 0.25 mg/L (≈ 0.835 µM) in test [1] and > 64 mg/L in [2].
Consider `O=C1c2ccsc2C(=O)c2c(-c3ccccc3Br)noc21`, for which the MIC80 in test [1] is 0.25 mg/L (≈ 0.694 µM); in test [2] it was > 64 mg/L.
With `COCc1noc2c1C(=O)c1sccc1C2=O`, the MIC80 in test [1] came to 0.25 mg/L (≈ 1 µM); in [2], 8 mg/L (≈ 32.1 µM); in test [4], 0.5 mg/L (≈ 2.01 µM); in test [5], 0.25 mg/L (≈ 1 µM).
For the compound `CCc1noc2c1C(=O)c1sccc1C2=O`, the inhibition result in test [6] and in test [14] was “Active” in each case. Moreover, the Activity in test [7] was 0.32%; in test [8], 3.33%; in [10], 49.14%; in [11], 50.21%; in test [12] it was “Dose-dependent effect”; in [15], 0.51%. Besides, the Activity is recorded as 6.78% in [16]; 20.49% in test [17]; 5.39% in test [18]; 48.61% in [19]; >80% in test [20]; 1.35% in [22]. Further, the Activity in [23] turned out to be 50.7%; in [24] it was 39.23%. The result in test [9], in [13], in test [3] and in test [21] was Active. Moreover, the MIC80 in [1] worked out at 0.031 mg/L (≈ 0.133 µM); in test [2], 2 mg/L (≈ 8.57 µM); in test [4] it was 0.25 mg/L (≈ 1.07 µM); in test [5] it was 0.12 mg/L (≈ 0.514 µM). In addition, in test [25], the inhibition of growth at 1 µg/mL amounted to 100%.
As for `COc1ccccc1-c1noc2c1C(=O)c1sccc1C2=O`, the MIC80 in [1] was 0.5 mg/L (≈ 1.61 µM); in test [2], > 64 mg/L.
Consider `CCCc1noc2c1C(=O)c1sccc1C2=O`, for which the MIC80 in test [1] amounted to 0.12 mg/L (≈ 0.485 µM); in [2], 4 mg/L (≈ 16.2 µM); in test [4], 0.25 mg/L (≈ 1.01 µM); in test [5], 0.12 mg/L (≈ 0.485 µM). Besides, in test [3], the result was Active.
For the compound `O=C1c2ccsc2C(=O)c2c(-c3ccccn3)noc21`, the MIC80 in test [1] amounted to 0.25 mg/L (≈ 0.886 µM); in test [2], 8 mg/L (≈ 28.3 µM).
